pKi: −log10 of the molar value. Active and inactive are the calls of the source. The rule behind the calls is not given here.
Tests used:
[1] = target: Sodium-dependent dopamine transporter (Rattus norvegicus, UniProt P23977); assay: Inhibition of DAT in rat striatum assessed as [3H]dopamine accumulation; format: tissue-based
How it was run: (§1)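 Uptake of [3H]dopamine (DAT, rat striatum) or [3H]serotonin (SERT, rat cerebral cortex) was measured with at least five triplicate concentrations spaced around the IC50. IC50 came from nonlinear curve fitting and was converted to Ki by Cheng-Prusoff. Values are mean ± SEM of 3–8 independent experiments.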

[2] = Inhibition of NET in rat cerebral cortex assessed as [3H]norepinephrine accumulation; format: tissue-based
How it was run: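 Rat cerebral cortex tissue; uptake of [3H]norepinephrine via NET measured. At least five concentrations per compound, each in triplicate, spaced evenly around the IC50. IC50 obtained by nonlinear curve fitting, then converted to Ki by Cheng-Prusoff. Values are mean ± SEM of three to eight independent experiments.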

Rattus norvegicus [3] = species: Rattus norvegicus; assay: Selectivity ratio of Ki for DAT in rat striatum to Ki for SERT in rat cerebral cortex; format: tissue-based
How it was run: (§2)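 Ratio of Ki values from [3H]substrate uptake inhibition: [3H]dopamine for DAT in rat striatum, and [3H]serotonin for SERT or [3H]norepinephrine for NET in rat cerebral cortex. Each Ki came from an IC50 fitted over at least five triplicate concentrations, converted by Cheng-Prusoff.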

Rattus norvegicus [4] = species: Rattus norvegicus; assay: Selectivity ratio of Ki for DAT in rat striatum to Ki for NET in rat cerebral cortex; format: tissue-based; how it was run: as §2
[5] = target: Sodium-dependent serotonin transporter (Rattus norvegicus, UniProt P31652); assay: Inhibition of SERT in rat cerebral cortex assessed as [3H]serotonin accumulation; format: tissue-based; how it was run: as §1
Rattus norvegicus [6] = assay: Antidepressant activity in […] Sprague-Dawley rat assessed as reduction of immobility time at 10 mg/kg, ip administered 1 hr before test by forced swimming test; format: functional, organism-based; set-up: dose 10 mg/kg
How it was run: (§3)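 Male Sprague-Dawley rats (200–225 g), drug-naive and used once. Forced swim test: 15 min pretest swim in a water-filled glass cylinder (depth 22 cm, 24–25 °C). Drug or vehicle (10% β-hydroxypropyl cyclodextrin) was given i.p. 15 min after the pretest and again before the 5 min test swim 24 h later. Immobility was scored from video by a blinded rater.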

Rattus norvegicus [7] = species: Rattus norvegicus; assay: Selectivity ratio of Ki for SERT in rat cerebral cortex to Ki for NET in rat cerebral cortex; format: tissue-based; how it was run: as §2
Rattus norvegicus [8] = assay: Antidepressant activity in […] Sprague-Dawley rat assessed as reduction of immobility time at 15 mg/kg, ip administered 30 mins before test by forced swimming test; format: functional, organism-based; set-up: dose 15 mg/kg; how it was run: as §3

Sequence of Sodium-dependent serotonin transporter (P31652 whole entry): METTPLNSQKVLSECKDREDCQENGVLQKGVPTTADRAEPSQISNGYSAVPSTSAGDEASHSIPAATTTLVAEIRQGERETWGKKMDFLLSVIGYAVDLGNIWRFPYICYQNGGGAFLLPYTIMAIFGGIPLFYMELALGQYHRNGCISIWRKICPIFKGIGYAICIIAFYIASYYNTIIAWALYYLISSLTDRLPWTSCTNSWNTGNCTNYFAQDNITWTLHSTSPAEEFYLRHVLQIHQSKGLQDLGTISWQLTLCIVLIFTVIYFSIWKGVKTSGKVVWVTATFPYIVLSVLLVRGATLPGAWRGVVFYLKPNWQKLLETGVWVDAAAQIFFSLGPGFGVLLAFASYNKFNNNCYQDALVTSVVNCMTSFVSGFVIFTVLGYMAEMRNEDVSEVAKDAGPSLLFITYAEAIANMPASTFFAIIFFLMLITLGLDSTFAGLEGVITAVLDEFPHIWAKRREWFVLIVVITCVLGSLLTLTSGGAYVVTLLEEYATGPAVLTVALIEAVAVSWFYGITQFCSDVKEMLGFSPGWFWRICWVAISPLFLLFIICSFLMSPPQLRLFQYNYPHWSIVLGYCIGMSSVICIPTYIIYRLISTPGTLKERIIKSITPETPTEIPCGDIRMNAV
Sequence of Sodium-dependent dopamine transporter (P23977 whole entry): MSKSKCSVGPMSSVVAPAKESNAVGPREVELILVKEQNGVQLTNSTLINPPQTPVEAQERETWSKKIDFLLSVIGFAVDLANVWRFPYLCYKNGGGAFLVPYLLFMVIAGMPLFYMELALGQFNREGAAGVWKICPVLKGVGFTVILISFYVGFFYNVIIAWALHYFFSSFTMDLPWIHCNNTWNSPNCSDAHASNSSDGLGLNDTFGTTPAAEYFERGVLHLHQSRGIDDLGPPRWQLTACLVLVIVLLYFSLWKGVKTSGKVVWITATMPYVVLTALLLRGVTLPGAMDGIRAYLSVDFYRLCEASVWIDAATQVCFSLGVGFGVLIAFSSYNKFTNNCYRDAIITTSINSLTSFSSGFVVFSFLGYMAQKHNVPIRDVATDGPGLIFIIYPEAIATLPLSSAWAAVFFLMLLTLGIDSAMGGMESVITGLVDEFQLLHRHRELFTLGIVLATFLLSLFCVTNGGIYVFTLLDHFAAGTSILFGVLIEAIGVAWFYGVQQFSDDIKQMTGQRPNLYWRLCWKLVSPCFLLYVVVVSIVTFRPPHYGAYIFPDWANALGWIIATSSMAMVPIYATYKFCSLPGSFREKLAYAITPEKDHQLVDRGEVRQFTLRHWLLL

| SMILES | pKi [1] | pKi [2] | Ratio Ki (Rattus norvegicus [3]) | Ratio Ki (Rattus norvegicus [4]) | pKi [5] | Activity (Rattus norvegicus [6]) | Ratio Ki (Rattus norvegicus [7]) | Activity (Rattus norvegicus [8]) |
| --- | --- | --- | --- | --- | --- | --- | --- | --- |
| COc1ccc(CN[C@H]2CC[C@@H](C(c3ccccc3)c3ccccc3)OC2)cc1 | 7.80 | 7.53 | – | – | – | – | – | – |
| Oc1cccc(CN[C@H]2CC[C@@H](C(c3ccccc3)c3ccccc3)OC2)c1 | 7.50 | 7.41 | 0.78 | 0.81 | 7.40 | Active | 1.04 | – |
| c1ccc(C(c2ccccc2)[C@@H]2CC[C@H](NCc3ccc[nH]3)CO2)cc1 | 7.36 | 7.40 | 0.31 | 1.09 | 6.85 | – | 3.56 | – |
| Oc1ccccc1CN[C@H]1CC[C@@H](C(c2ccccc2)c2ccccc2)OC1 | 6.70 | 6.80 | 0.45 | 1.25 | 6.36 | – | 2.75 | – |
| c1ccc(C(c2ccccc2)[C@@H]2CC[C@H](NCc3cccc4ccccc34)CO2)cc1 | 6.33 | 6.63 | 5.33 | 2.04 | 7.05 | – | 0.38 | – |
| O[C@@H](CN[C@H]1CC[C@@H](C(c2ccccc2)c2ccccc2)OC1)c1ccccc1 | 6.84 | 6.79 | 0.15 | 0.9 | 6.03 | – | 5.78 | – |
| c1ccc(C(c2ccccc2)[C@@H]2CC[C@H](NCc3ccccn3)CO2)cc1 | 6.68 | – | 0.43 | 0.41 | 6.32 | – | 0.96 | – |
| Oc1ccc(CN[C@H]2CC[C@@H](C(c3ccccc3)c3ccccc3)OC2)cc1 | 7.38 | – | – | – | 7.54 | – | – | – |
| c1ccc(C(c2ccccc2)[C@@H]2CC[C@H](NCc3ccco3)CO2)cc1 | 6.96 | 7.22 | 0.96 | 1.84 | 6.94 | – | 1.92 | – |
| c1ccc(C(c2ccccc2)[C@@H]2CC[C@H](NCc3cccs3)CO2)cc1 | 7.38 | 7.33 | 0.22 | 0.88 | 6.73 | – | 3.94 | – |
| COc1cccc([C@@H](O)CN[C@H]2CC[C@@H](C(c3ccccc3)c3ccccc3)OC2)c1 | 6.90 | 6.37 | 0.11 | 0.29 | 5.96 | – | 2.55 | – |
| COc1cccc([C@H](O)CN[C@H]2CC[C@@H](C(c3ccccc3)c3ccccc3)OC2)c1 | 6.86 | 6.52 | 0.21 | 0.46 | 6.19 | – | 2.16 | – |
| O[C@@H]1C[C@@H](C(c2ccccc2)c2ccccc2)OC[C@H]1NCc1ccc2[nH]ccc2c1 (single isomer, unassigned) | 7.07 | – | – | – | – | – | – | – |
| c1ccc(C(c2ccccc2)[C@@H]2CC[C@H](NCc3cccnc3)CO2)cc1 | 6.84 | 6.45 | 0.95 | 0.41 | 6.82 | – | 0.43 | – |
| O[C@H](CN[C@H]1CC[C@@H](C(c2ccccc2)c2ccccc2)OC1)c1ccccc1 | 7.27 | 6.53 | 0.07 | 0.18 | 6.10 | – | 2.67 | – |
| O[C@H](CN[C@H]1CC[C@@H](C(c2ccccc2)c2ccccc2)OC1)c1ccc(F)cc1 | 6.97 | 6.65 | 0.13 | 0.48 | 6.08 | – | 3.72 | – |
| c1ccc(C(c2ccccc2)[C@@H]2CC[C@H](NCc3ccncc3)CO2)cc1 | 7.55 | 6.34 | 0.03 | 0.06 | 6.05 | – | 1.92 | – |
| CN(C)CCCN1c2ccccc2CCc2ccccc21 | – | – | – | – | – | – | – | Active |
| O[C@@H](CN[C@H]1CC[C@@H](C(c2ccccc2)c2ccccc2)OC1)c1ccc(F)cc1 | 7.14 | 6.26 | 0.06 | 0.13 | 5.94 | – | 2.09 | – |
